Experiment [1] deals with T1, Polyunsaturated fatty acid 5-lipoxygenase (Homo sapiens, UniProt P09917).
T1 sequence (P09917 whole entry): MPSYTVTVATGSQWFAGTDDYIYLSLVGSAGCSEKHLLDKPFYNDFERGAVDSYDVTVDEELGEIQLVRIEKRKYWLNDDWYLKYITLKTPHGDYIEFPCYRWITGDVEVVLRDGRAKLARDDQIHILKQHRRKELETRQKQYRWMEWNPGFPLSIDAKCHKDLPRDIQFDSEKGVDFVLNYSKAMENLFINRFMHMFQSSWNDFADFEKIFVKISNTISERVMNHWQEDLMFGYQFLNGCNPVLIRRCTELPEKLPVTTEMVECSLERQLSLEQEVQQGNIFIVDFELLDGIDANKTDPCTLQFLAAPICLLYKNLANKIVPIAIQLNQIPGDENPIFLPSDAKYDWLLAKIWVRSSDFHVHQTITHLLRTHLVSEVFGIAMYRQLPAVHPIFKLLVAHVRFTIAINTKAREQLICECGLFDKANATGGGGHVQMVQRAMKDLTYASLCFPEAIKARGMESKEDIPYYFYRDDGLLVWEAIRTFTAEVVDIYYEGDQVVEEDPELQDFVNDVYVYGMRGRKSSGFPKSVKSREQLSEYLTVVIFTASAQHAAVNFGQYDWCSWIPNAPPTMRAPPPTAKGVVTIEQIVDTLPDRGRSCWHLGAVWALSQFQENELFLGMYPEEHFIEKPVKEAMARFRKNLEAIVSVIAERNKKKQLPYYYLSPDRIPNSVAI
The experiment can be described thus: Inhibition of human 5-LOX expressed in Escherichia coli BL21 using arachidonic acid as substrate preincubated for 15 mins followed by substrate addition by HPLC analysis. Put shortly:
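Human recombinant 5-LOX was expressed in E. coli BL21 (pT3-5LO) and purified. Enzyme (0.5 µg) in PBS/EDTA was preincubated with compound 15 min at 4 °C, then warmed 30 s at 37 °C. The reaction was started with 2 mM CaCl2 plus 20 µM arachidonic acid and run 10 min at 37 °C. Products were analysed by HPLC.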

For experiment [2], the system named is H9c2. Description: Cytoprotective activity against hypoxia-induced toxicity rat H9c2 cells assessed as increase in cell viability at 80 nM preincubated for 18 hrs followed by incubated in hypoxia for 48 hrs by MTT assay. It is filed as functional. An outline of the steps: (§1)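 10^4 H9c2 cells were seeded and grown 24 h at 37 °C. Compound (80 nM–20 µM) was added either 18 h before or just before 48 h hypoxia in a sealed humidified chamber (5% CO2, 95% N2). Viability was measured by MTT for about 2 h, with formazan dissolved in HCl/isopropanol and read at 570 nm. Results are % of corresponding control, triplicates.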

In experiment [3] the target is T1, Polyunsaturated fatty acid 5-lipoxygenase. The experiment can be described thus: Inhibition of 5-LOX in human PMNL cells assessed as A23187-stimulated LTB4 production preincubated for 15 mins followed by A23187 addition and measured after 10 mins by HPLC analysis. It is filed as cell-based. An outline of the steps: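 Human PMNL (5×10^6 in 1 ml PBS with 1 mg/ml glucose and 1 mM CaCl2) were preincubated with compound 15 min at 37 °C. 2.5 µM A23187 was added for 10 min at 37 °C, and the reaction was stopped with methanol. 5-LOX products were analysed by HPLC.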

Experiment [4] concerns H9c2. The experiment can be described thus: Cytoprotective activity against hypoxia-induced apoptosis in rat H9c2 cells assessed as early apoptotic cells at 2 uM preincubated for 18 hrs followed by incubated in hypoxia for 48 hrs by annexin V based flow cytometry (reference value: 60 %). The experiment is classed as functional. Put shortly:
(§2)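 H9c2 cells were pretreated 18 h at 2 µM, then grown under normoxia or hypoxia. Apoptotic cells were detected by flow cytometry with fluorescein-annexin V staining. The read-out is % annexin V-positive cells.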

The subject of experiment [5] is H9c2. Description: Cytoprotective activity against hypoxia-induced apoptosis in rat H9c2 cells assessed as early apoptotic cells at 2 uM preincubated for 18 hrs followed by incubated in hypoxia for 48 hrs by annexin V based flow cytometry. It is filed as functional, cell-based. An outline of the steps: as §2
Experiment [6] concerns H9c2. Description: Cytoprotective activity against hypoxia-induced toxicity rat H9c2 cells assessed as cell death at 20 uM preincubated for 18 hrs followed by incubated in hypoxia for 48 hrs by MTT assay.
The test system of experiment [7] is H9c2. Description: Antioxidant activity in rat H9c2 cells assessed as reduction in hypoxia-induced lipid peroxidation by measuring TBARS level preincubated for 18 hrs followed by incubated in hypoxia for 48 hrs by spectrophotometry. The experiment is classed as functional, cell-based. Put shortly:
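10^4 H9c2 cells were pretreated 18 h with 80 nM or 2 µM, then held 48 h under hypoxia. Cells were lysed in modified RIPA buffer. Lysates were mixed with 20% acetic acid (pH 3.5) and 0.78% thiobarbituric acid, heated at 95 °C for 45 min, and centrifuged. A532 was read and expressed as TBARS per µg protein. Triplicate measurements, duplicate experiments.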

Experiment [8] concerns H9c2. The experiment can be described thus: Antioxidant activity in rat H9c2 cells assessed as increase in hypoxia-induced reduction of MnSOD expression at 2 uM preincubated for 18 hrs followed by incubated in hypoxia for 48 hrs by Western blot analysis. It is filed as functional, cell-based. An outline of the steps:
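H9c2 cells were pretreated 18 h at 80 nM or 2 µM, then held 48 h under hypoxia. Lysates were made in RIPA buffer with protease inhibitors and DTT, and 80 µg protein was run on 12% SDS-PAGE. Blots were probed overnight at 4 °C with anti-MnSOD, with GAPDH as internal standard. Detection was by ECL and bands were quantified by densitometry.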

The subject of experiment [9] is H9c2. Description: Cytoprotective activity against hypoxia-induced toxicity rat H9c2 cells assessed as cell death at 20 uM incubated for 18 hrs in hypoxia measured after 48 hrs by MTT assay.
For experiment [10], the system named is H9c2. Description: Antioxidant activity in rat H9c2 cells assessed as reduction in hypoxia-induced NO release at 80 nM to 2 uM preincubated for 18 hrs followed by incubated in hypoxia for 48 hrs by griess assay. It is filed as functional, cell-based. An outline of the steps:
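10^4 H9c2 cells were pretreated 18 h at 37 °C with 80 nM or 2 µM, then held 48 h in a hypoxic chamber. Supernatant nitrite was measured with Griess reagent (0.5% sulfanilamide, 2.5% H3PO4, 0.05% naphthylethylene diamine) for 10 min at RT. Absorbance was read at 550 nm against a sodium nitrite standard curve.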

The test system of experiment [11] is H9c2. The experiment can be described thus: Cytoprotective activity against hypoxia-induced toxicity rat H9c2 cells assessed as increase in cell viability at 80 nM to 7 uM incubated for 18 hrs in hypoxia measured after 48 hrs by MTT assay. The experiment is classed as functional. An outline of the steps:
as §1

For experiment [12], the system named is H9c2. The experiment can be described thus: Antioxidant activity in rat H9c2 cells assessed as hypoxia-induced RO production at 2 uM preincubated for 18 hrs followed by incubated in hypoxia for 48 hrs by DCFH-DA staining-based flow cytometric analysis( Rvb = 45 %). The experiment is classed as functional.
Experiment [13] deals with H9c2. The experiment can be described thus: Cytoprotective activity against hypoxia-induced toxicity rat H9c2 cells assessed as increase in cell viability at 80 nM to 7 uM preincubated for 18 hrs followed by incubated in hypoxia for 48 hrs by MTT assay. The experiment is classed as functional. Put shortly: as §1
Experiment [14] concerns the target T2, Polyunsaturated fatty acid 5-lipoxygenase (Homo sapiens) (UniProt P09917).
T2 sequence (whole entry): T1 sequence (P09917 whole entry)
Description: Residual activity of human 5-LOX expressed in Escherichia coli BL21 using arachidonic acid as substrate at 10 uM preincubated for 15 mins followed by substrate addition by HPLC analysis relative to control.

Structures are written as SMILES. The source made the active and inactive calls. The calls are words filed in the database; no cut-off is given here.

As to `COc1cc(/C=C/c2ccc(O)cc2)cc(OC)c1` [PTEROSTILBENE], the IC50 in [1] stood at 3910 nM; in [3] it was 530 nM. For the same compound, the Activity with H9c2 [2] is recorded as 25 - 35%; in the experiment with H9c2 [4] it was 25%.

Consider `COc1ccc(/C=C/c2cc(OC)cc(OC)c2)cc1` [TRISMETHOXYRESVERATROL], for which the IC50 in experiment [1] was 3620 nM; in experiment [3], 760 nM. Also, the Activity with H9c2 [2] is 25 - 35%.

On to `CC(c1cc2ccccc2s1)N(O)C(N)=O` (configuration not stated), for which the outcome with H9c2 [5] was inactive.

Turning to `COc1cc(/C=C/c2ccc(O)c(OC)c2)cc(OC)c1`, the half-inhibitory concentration (IC50) was 780 nM in experiment [1] and 70 nM in experiment [3]. In the experiment with H9c2 [2], the Activity is given as 25 - 35%.

In the case of `Oc1cc(O)cc(/C=C/c2ccc(O)c(O)c2)c1` [PICEATANNOL], the cell death in the experiment on H9c2 [6] and in the experiment on H9c2 [9] was 80% in each case. Also, the Activity entry is “Dose-dependent effect” with H9c2 [7] and 38% in the experiment on H9c2 [12]. Further, the outcome in the experiment with H9c2 [8], in the experiment on H9c2 [10], with H9c2 [11] and in the experiment on H9c2 [13] was Active. In addition, the values for the IC50 in experiment [1] and in experiment [3] were 1100 nM and 240 nM, respectively. Moreover, the outcome in the experiment on H9c2 [5] was inactive.

As to `COc1cc(/C=C/c2ccc(OC)c(O)c2)cc(OC)c1`, the concentration for half-maximal inhibition (IC50) came out at 5490 nM in experiment [1] and 5480 nM in experiment [3]. The Activity with H9c2 [2] is 25 - 35%.

In the case of `Oc1ccc(/C=C/c2cc(O)cc(O)c2)cc1` [RESVERATROL], the cell death with H9c2 [6] and in the experiment on H9c2 [9] was 80% each time. Besides, the Activity result in the experiment on H9c2 [7] was “Dose-dependent effect”; in the experiment with H9c2 [11], 95%; in the experiment with H9c2 [13], 95%. Also, the result in the experiment with H9c2 [8] and in the experiment with H9c2 [10] was Active. Moreover, the residual activity in experiment [14] worked out at 63.4%. Moreover, the IC50 in experiment [3] stood at 4900 nM.

Turning to `COc1cc(/C=C/c2ccc(O)c(O)c2)cc(OC)c1`, the IC50 was found to be 320 nM in experiment [1] and 50 nM in experiment [3]. The Activity with H9c2 [2] is 25 - 35%.

The values are drawn from ChEMBL document CHEMBL4364322, “Protective effect of piceatannol and bioactive stilbene derivatives against hypoxia-induced toxicity in H9c2 cardiomyocytes and structural elucidation as 5-LOX inhibitors” (Eur J Med Chem, 2019).
